Rows were chosen to be rich in hits. Some 2.7% of all compounds tested hit in one or more screens of this group.
S100A4 inh HTS: blocks human S100A4 binding to myosin IIA peptide; P26447; S100A4/TAMRA-MyoIIA peptide fluorescence polarization; inhibition, % at 10.7 µM; actives 0.14% (n = 360,000);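 active = mean inhibition of at least 70% across replicates, with every replicate also reaching that level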
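Material: human S100A4 monomer with TAMRA-labelled myosin IIA peptide; buffer or medium: HEPES pH 7.2 with CaCl2, KCl, NaCl, DTT, Triton; compound dosing: one concentration per compound; schedule: 5 min incubation before reading; benchmarks: neutral control DMSO, positive control TFP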
FGF22 binding: binders of recombinant human FGF22 by thermal shift. AID 651658. activity (Tm shift, normalised), % at 9.99 µM. actives 1.5% (n = 340,000). SYPRO orange fluorescence; percent of sucrose octasulfate shift, DMSO zero. Q9HCT0;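 active = mean Tm shift, scaled 0 neutral to 100 positive control, at about 1.3% or above, every replicate too, limit read from the data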
E-sel inducer: E-selectin induction on HUVECs; activation, % at 7.58 µM; actives 0.37% (n = 260,000); HUVEC E-selectin immunofluorescence imaging; normalized: neutral wells 0, TNF-alpha wells 100;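 active = mean E-selectin-positive cell signal at least 10% of the positive control, reached in at least 60% of replicates, without over 20% cell loss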
Target sequence (P16581 whole entry, looked up): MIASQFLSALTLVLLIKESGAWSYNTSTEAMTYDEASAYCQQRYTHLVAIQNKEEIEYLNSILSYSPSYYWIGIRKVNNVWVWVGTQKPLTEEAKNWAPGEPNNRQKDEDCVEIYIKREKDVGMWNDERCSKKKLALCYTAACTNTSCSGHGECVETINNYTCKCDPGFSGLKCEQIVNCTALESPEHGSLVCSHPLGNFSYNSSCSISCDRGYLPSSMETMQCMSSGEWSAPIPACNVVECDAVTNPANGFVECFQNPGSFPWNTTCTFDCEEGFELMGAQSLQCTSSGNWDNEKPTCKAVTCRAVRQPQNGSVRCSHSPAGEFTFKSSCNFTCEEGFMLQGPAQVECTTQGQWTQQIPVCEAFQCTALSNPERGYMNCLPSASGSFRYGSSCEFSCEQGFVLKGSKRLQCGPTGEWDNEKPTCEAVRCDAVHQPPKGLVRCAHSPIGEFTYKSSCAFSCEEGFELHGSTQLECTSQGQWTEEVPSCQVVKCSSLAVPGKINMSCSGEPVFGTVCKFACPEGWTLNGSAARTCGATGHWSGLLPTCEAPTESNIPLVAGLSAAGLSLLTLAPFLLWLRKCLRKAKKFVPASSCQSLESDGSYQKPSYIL
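System: HUVEC, human umbilical vein endothelial cells; quantity: 3,000 cells/well; buffer or medium: EGM-2 medium, gelatin-coated wells; dosing: single-point compound dose; detection: immunofluorescence imaging; evaluation: % PE-positive cells; benchmarks: TNF-alpha, DMSO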
Env fusion inh: blocks HIV Env-driven cell-cell fusion | HeLa-JRFL Env/CEM21 cell fusion, luciferase | inhibition, % at 12.3 µM | actives 1.1% (n = 360,000) | AID 651610;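 active = mean replicate inhibition score of at least 50 and every replicate individually at or above 50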;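 note: 0% = plate neutral controls and 100% = maraviroc near 300 nM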
CFTR F508del cor: CFTR F508del correction in bronchial cells. CFBE cells, YFP halide quenching; stimulated with forskolin plus potentiator P3; % fluorescence drop versus neutral controls. activity (quench increase), % at 7.58 µM. actives 0.36% (n = 350,000);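 active = mean added fluorescence quench of at least 8% versus neutral control, with both replicates also reaching 8%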;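 note: cells transiently co-express mutant CFTR-F508del with the halide-sensitive YFP; corrector assay measuring rescue of mutant channel to the surface after 24 h compound exposure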
* hit, by the source's call; ? = inconclusive; . = no result shown; ! = not confirmed by another sample; [ ] = another dose, or the depositor's remark.

SMILES | S100A4 inh HTS | FGF22 binding | E-sel inducer | Env fusion inh | CFTR F508del cor
Nc1ccn([C@H]2C[C@H](O)[C@@H](CO)O2)c(=O)n1 | -4.2 | -0.2 | -0.3 | -4.9 | 8.0*!
COc1ccc(-n2c(NN)nc3sc4c(c3c2=O)CCCC4)cc1 | -7.4 | 42.9* | -0.1 | 3.3 | 2.6
Nc1ccn([C@@H]2O[C@H](C(=O)NCC(F)(F)F)[C@@H](O)[C@H]2O)c(=O)n1 | -12.0 | 0.4 | 3.5 | 9.8 | 10.1*
CCCC#Cc1ccc([C@H]2[C@H]3CN(C(=O)NCCC)CC(=O)N3[C@H]2CO)cc1 | -7.5 | . | -0.4 | . | -1.3
Clc1cccc(Cc2c(-c3cccc(Br)c3)nc3c4ccccc4ccn23)c1 | -3.2 | 43.3* | -0.2 | 2.5 | 1.1
Cc1noc(C)c1S(=O)(=O)Nc1cccc2c1O[C@H](CN(C)C(=O)Nc1ccc3c(c1)OCO3)[C@H](C)CN([C@H](C)CO)C2=O | -10.5 | 0.0 | 0.0 | . | -2.5
C[C@H]1CN([C@@H](C)CO)C(=O)Cc2cc(NC(=O)NC3CCCCC3)ccc2O[C@H]1CN(C)S(C)(=O)=O | -2.1 | -0.1 | -16.1 | . | -0.6
O=C(C1CCCC1)N1CCCCN2[C@H](CO)[C@@H](c3ccc(C#CC4(O)CCCC4)cc3)[C@H]2C1 | 126.2* | -0.6 | . | . | -3.7
COc1ccc(NC(=O)Nc2ccc3c(c2)C(=O)N([C@H](C)CO)C[C@H](C)[C@@H](CN(C)CC2CCCCC2)O3)cc1 | 2.9 | 0.6 | -4.9 | -21.2[16.7 µM] | 0.3
C/C(CC(=O)Nc1ccccc1Cl)=N\NC(=O)C(=O)NCCO | 1.9 | -0.1 | 0.0 | 5.3 | 1.4
O=C(C1CCCC1)N1CCCCN2[C@H](CO)[C@H](c3ccc(C#CC4(O)CCCC4)cc3)[C@@H]2C1 | 2.7 | 0.2 | . | . | -2.0
COc1cccc(S(=O)(=O)N(C)C[C@H]2Oc3cc(C#CCC(C)C)ccc3S(=O)(=O)N([C@@H](C)CO)C[C@H]2C)c1 | 2.3 | 0.4 | 0.0 | 71.3*[16.7 µM] | -3.4
C[C@@H]1CN([C@H](C)CO)C(=O)Cc2cc(NC(=O)NC3CCCCC3)ccc2O[C@@H]1CN(C)C(=O)NC1CCCCC1 | 6.3 | 0.0 | -0.1 | -5.5[16.7 µM] | -4.4
CCOC(=O)[C@]12CCCC=C1N(CCC1=CCCCC1)C(=O)[C@H](CC(=O)NCCC(C)C)C2 | -2.3 | -0.4 | ? | 38.1 | -0.5
CC(C)NC(=O)N(C)C[C@H]1OCCCC[C@@H](C)Oc2ccc(NC(=O)C3CCCCC3)cc2C(=O)N([C@@H](C)CO)C[C@H]1C | 1.9 | 0.3 | . | -19.0[16.7 µM] | 1.1
CN(N=Cc1ccc([N+](=O)[O-])cc1)c1ccccn1 | 83.5* | -0.1 | -0.2 | -76.9 | -3.5
C[C@@H]1CN([C@H](C)CO)C(=O)c2cc(NC(=O)c3ccccc3)ccc2O[C@@H](C)CCCCO[C@@H]1CN(C)C(=O)c1ccccc1 | . | 1.4* | . | -2.7[16.7 µM] | -1.0
O=C(C[C@@H]1CC[C@@H]2[C@H](COC[C@@H](O)CN2C(=O)c2cnccn2)O1)NCc1ccc(F)cc1 | 6.3 | 0.0 | -0.1 | 16.5[16.7 µM] | 0.4
CS(=O)(=O)N(CC(=O)Nc1ccccc1C(=O)N1CCCC1)c1ccc2c(c1)OCO2 | 4.2 | 43.4* | 0.4 | -70.2 | 1.4
CCn1c(COc2cccc(OC)c2)nnc1SCC(=O)Nc1ccccc1C(=O)OC | 4.4 | . | . | 26.5 | .
C[C@@H]1CN([C@H](C)CO)C(=O)c2cc(C#C[C@@H](C)O)cnc2O[C@@H]1CN(C)C(=O)Nc1ccc(F)cc1 | 1.9 | -0.2 | -0.1 | -28.5[16.7 µM] | -0.4
CC(C)C[C@@]12C(=O)N(c3ccc(Br)cc3)C(=O)N1[C@H](c1ccc(Br)cc1)[C@@H]1C(=O)N(C(C)(C)C)C(=O)[C@@H]12 | -6.4 | 0.1 | -0.2 | 79.8* | 2.5
COc1ccc(-c2cn[nH]c2-c2ccc(OC)cc2O)cc1 | -2.7 | -0.1 | . | 58.3* | -2.5
CN1CCN(S(=O)(=O)c2ccc(Cl)s2)CC1 | -3.9 | 0.0 | 0.2 | -3.6 | 1.1
COc1ccc(OC)c(NC(=O)CSc2nnnn2C)c1 | 1.1 | 43.2* | . | 0.3 | -0.1
c1ccc(Nc2ccccc2)cc1 | 0.6 | 0.4 | 0.2 | -6.8 | -0.6

Compound activity (PubChem)
